High-throughput results: PubChem BioAssay, several laboratories
In the library only some 2.3% were active in any assay of this set; here they are far more common.
STAT3 blocker – STAT3 signaling inhibition; 190,000 tested, 0.89% active; AID 862; U3A cells, IL-6 STAT3-luciferase reporter, luminescence; host cell line lacks STAT1; inhibition, % at 5.5 µM;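 active = inhibition above the mean inhibition across all screened compounds plus 3 SD, cut at about 44% in these data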;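 note: 0% = DMSO only wells and 100% = 100 µM nifuroxazide control wells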
STAT1 inh – STAT1 signaling inhibition. 200,000 tested, 0.35% active. NIH 3T3 STAT1-luciferase reporter, IFN-gamma, luminescence. inhibition, % at 5.5 µM;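 active = inhibition above a set limit, the mean inhibition across all tested compounds plus 3 SD, cut at about 34% in these data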;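 note: 0% = IFN-gamma with DMSO and 100% = IFN-gamma with 300 µM nifuroxazide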
TRAIL sens C8 – sensitizes caspase-8 expressing cells to TRAIL; NB7+C8 cells + TRAIL, ATPlite viability luminescence; 360,000 tested, 1% active; inhibition (viability loss, TRAIL sensitization), % at 10 µM;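 active = compounds causing at least 50% loss of cell viability in the single-dose screen, relative to plate controls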
HSP90 refold inh – blocks HSP90-mediated luciferase refolding in reticulocyte lysate; Rabbit reticulocyte lysate, luciferase refolding luminescence, 3 h; inhibition, % at 5.6 µM; 290,000 tested, 0.91% active;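 active = inhibition above the screen-wide mean plus 3 SD, computed separately per campaign, cut at about 16% in these data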;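 note: 0% = DMSO wells and 100% = 60 µM geldanamycin wells; inhibitors lower the luminescence because luciferase stays unfolded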
STAT3 act – increases IL-6 driven STAT3 reporter signal; activation (% of control), % at 5.6 µM; 190,000 tested, 0.91% active; U3A cells, IL-6 STAT3-luciferase reporter, luminescence; 100% = signal with IL-6 EC80 alone;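 active = activation above the screen-wide mean of compound activation plus 3 SD, cut at about 130% in these data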;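 note: 0% = background luminescence of wells with medium and substrate only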
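Material: STAT1-lacking human U3A cells, STAT3 luciferase reporter | Benchmarks: IL-6-only wells as 100% reference | Probe or stimulus: IL-6 (33 ng/mL) | Timing: Compound 1 h, then IL-6 6 h at 37 °C | Detection: Luminescence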
PPC-1+TRAIL kill – compounds killing PPC-1 cancer cells with TRAIL present (potentiator screen, no TRAIL-free arm) | cell killing (% activity), % at 4 µM or 5 µM | AID 1443 | PPC-1 cells + TRAIL, ATPLite viability luminescence | 220,000 tested, 0.41% active;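 active = cell killing above 50% in the first pass at 4 µM, then a duplicate retest at 5 µM averaging 50% or more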;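 note: plate controls were cells with TRAIL plus DMSO for no effect and medium-only wells lacking cells for full effect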
PPC1 cytotox – PPC-1 cell cytotoxicity. shares compounds with PPC-1+TRAIL kill. PPC-1 viability, ATPlite luminescence, overnight. cytotoxicity, % at 5 µM. 1,200 tested, 50% active;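 active = reconfirmed compounds whose average cytotoxicity reaches 50% or more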;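 note: 0% = DMSO-treated cells and 100% = wells holding medium but no cells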
HSP90 confirm – confirmation of HSP90 inhibitors; rabbit reticulocyte lysate, luciferase refolding luminescence, 3 h; shares compounds with HSP90 refold inh; 2,300 tested, 64% active; inhibition, % at 5.9 µM; in the data active = inhibition above about 18%;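 note: 0% = vehicle wells and 100% = reference inhibitor wells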
FLuc counter – firefly luciferase inhibition, HSP90 counter-screen; shares compounds with HSP90 refold inh; purified native firefly luciferase, luminescence; inhibition, % at 5.9 µM; 2,300 tested, 48% active;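 active = inhibition above the mean inhibition of all tested sample wells plus 3 SD, cut at about 10% in these data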;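 note: 0% = DMSO with luciferase and 100% = wells lacking luciferase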
Target sequence (P08659 whole entry, looked up): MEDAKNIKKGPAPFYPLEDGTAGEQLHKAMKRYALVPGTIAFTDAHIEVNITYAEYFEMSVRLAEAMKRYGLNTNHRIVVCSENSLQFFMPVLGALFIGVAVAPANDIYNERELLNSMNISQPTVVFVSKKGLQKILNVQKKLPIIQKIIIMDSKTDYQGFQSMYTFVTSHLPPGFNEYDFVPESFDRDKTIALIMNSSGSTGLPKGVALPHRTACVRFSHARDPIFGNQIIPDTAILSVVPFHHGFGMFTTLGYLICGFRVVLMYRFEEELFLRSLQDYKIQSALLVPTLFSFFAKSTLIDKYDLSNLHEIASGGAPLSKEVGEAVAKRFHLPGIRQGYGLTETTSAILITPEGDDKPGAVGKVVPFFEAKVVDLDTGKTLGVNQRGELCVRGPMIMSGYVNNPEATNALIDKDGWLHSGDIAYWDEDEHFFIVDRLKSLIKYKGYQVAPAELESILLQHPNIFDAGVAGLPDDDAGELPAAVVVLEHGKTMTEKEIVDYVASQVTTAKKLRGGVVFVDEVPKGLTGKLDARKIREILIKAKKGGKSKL
The depositor's hits bear a star; . = not tested or not shown.

SMILES	STAT3 blocker	STAT1 inh	TRAIL sens C8	HSP90 refold inh	STAT3 act	PPC-1+TRAIL kill	PPC1 cytotox	HSP90 confirm	FLuc counter
CCN(CC(=O)Nc1ccccc1C(F)(F)F)C(=O)COc1cccc2c1OC(C)(C)C2	.	.	-3	.	.	.	.	.	.
CC(C)C(NC(=O)C1CCCCC1)C(=O)NC1=NCCS1 (stereo not given)	-4	-1	5	4	104	14	.	.	.
Cc1noc(C(=O)Nc2ccc(C#N)cc2)c1Cl	.	.	-8	5	.	.	.	.	.
COc1ccc(N2CCN(c3ccc(NC(=O)C4CCCCC4)cc3C#N)CC2)cc1	1	2	-6	-2	101	-5	8	.	.
CCC(=O)Oc1oc(-c2ccccc2)nc1C=Nc1ccc(C)cc1	.	.	13	-2	.	-6	.	.	.
O=C(c1ccc(-c2nc3ccccc3s2)s1)N1CCOCC1	98*	77*	.	64*	18	88*	88*	85*	79*
c1ccc(-c2nc(-c3nccc4ccccc34)oc2-c2ccccc2)cc1	.	.	22	23*	.	3	.	28*	35*
COc1ccc(/C=N/Nc2nc3ccccc3[nH]2)cc1OC	0	-2	7	5	98	-16	.	.	.
O=C(N1CCN(c2ccccn2)CC1)C(Cl)(Cl)Cl	23	-5	13	1	84	31	.	.	.
O=C(CN1C(=O)NC2(CCCC2)C1=O)Nc1cccc(Cl)c1Cl	.	.	3	-3	.	.	.	.	.
O=C(Nc1ccc(C(=O)O)cc1)Nc1ccc([N+](=O)[O-])cc1	.	.	-13	-7	.	.	.	.	.
COC(=O)c1ccc2nc(-c3ccc4c(c3)OCO4)cn2c1	89*	66*	70*	18*	25	63*	63*	73*	65*
CSc1ncc(CN2CCc3c([nH]c4ccccc34)C2c2cccc(C)n2)cn1 (stereo not given)	.	.	12	-1	.	19	.	.	.
O=C(/C=C\Nc1ccc2c(c1)OCO2)c1ccccn1	103*	87*	87*	71*	11	92*	92*	96*	90*
CCc1ccc2oc(-c3cccc(N)c3)nc2c1	5	-18	82*	18*	97	47	48	60*	58*
CC1(C)Cc2nc3sc(C(=O)NCCO)c(N)c3cc2CO1	-2	-12	-4	-1	104	8	8	.	.
O=C(CN1C(=O)c2ccccc2S1(=O)=O)c1ccc2c(c1)OCCO2	.	.	85*	57*	.	84*	82*	68*	-8
O=C(Nc1ccccn1)c1cc2ccccc2o1	89*	53*	83*	69*	26	81*	80*	80*	78*
Cc1cccc(/C=N/Nc2ccc3ccccc3n2)c1	102*	90*	85*	66*	16	71*	72*	85*	84*
Cn1c(COc2ccccc2)nnc1SCCSc1nnc(COc2ccccc2)n1C	4	16	11	4	103	9	.	.	.
O=C1C(Nc2ccc(O)cc2)=C/C(=N/S(=O)(=O)c2cccs2)c2ccccc21	86*	90*	96*	73*	26	73*	74*	91*	3
CN(C)c1ccc(/C=C/c2nc3ccccc3s2)cc1	108*	91*	92*	76*	14	81*	81*	92*	90*
O=C(CN1C(=O)c2ccccc2S1(=O)=O)c1ccc2c(c1)OCCCO2	.	.	91*	80*	.	86*	86*	82*	-19
COc1cccc(C(=O)Nc2nc3ccccc3[nH]2)c1	86*	44*	83*	27*	29	71*	73*	67*	56*
COc1cccc(-c2nc(-c3ccccn3)no2)c1	95*	60*	.	69*	19	76*	81*	86*	78*
Fc1ccc(-c2nnc(NC3=NCCCCC3)o2)cc1	100*	68*	75*	73*	20	66*	64*	81*	76*
